≈ marks a conversion by molar mass, not a printed value.
Experiments:
Assay type in all cases: functional
[1] = tested on: Pseudomonas aeruginosa; test: In vitro antibacterial activity against Pseudomonas aeruginosa 12
Outline: (§1)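 Two-fold agar dilution MIC on Mueller-Hinton agar (pH 7.4), following the Japan Society of Chemotherapy MIC Committee method. Inoculum was about 10⁶ CFU, and growth was read after 20 h at 37 °C. MIC is reported in µg/mL.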

[2] = tested on: Staphylococcus aureus; test: In vitro antibacterial activity against Staphylococcus aureus 209P JC-1; outline: as §1
[3] = tested on: Escherichia coli; test: In vitro antibacterial activity against Escherichia coli NIHJ JC-2; outline: as §1
[4] = species on record: Mus musculus; test: Oral efficacy against Pseudomonas aeruginosa 12 on Systemic Infections in Mice
Outline: (§2)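 Groups of at least 10 male Std-ddY mice (20 ± 2 g) were infected ip, with S. pyogenes A65 at 3×10^7 cells or P. aeruginosa 12 at 4×10^3 cells. Compounds were suspended in 0.2% sodium carboxymethylcellulose and given orally at 0 and 6 h postinfection. The result is reported as ED50 in mg/kg.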

[5] = tested on: Staphylococcus epidermidis; test: In vitro antibacterial activity against Streptococcus epidermis 8; outline: as §1
[6] = tested on: Serratia marcescens; test: In vitro antibacterial activity against Serratia marcescens S-9
Outline: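 MIC (µg/mL) by 2-fold agar dilution on Mueller-Hinton agar (pH 7.4), following the Japan Society of Chemotherapy MIC Committee method. Inoculum of about 10⁶ CFU. Growth was read after 20 h at 37 °C.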

[7] = tested on: Staphylococcus aureus; test: In vitro antibacterial activity against Staphylococcus aureus 50774; outline: as §1
[8] = species on record: Mus musculus; test: Oral efficacy against Streptococcus pyogenes A65 on Systemic Infections in Mice; outline: as §2
[9] = tested on: Enterococcus faecalis; test: In vitro antibacterial activity against Streptococcus faecalis 2473; outline: as §1
[10] = tested on: Streptococcus pyogenes; test: In vitro antibacterial activity against Streptococcus pyogenes A65; outline: as §1
[11] = tested on: Escherichia coli; test: In vitro antibacterial activity against Escherichia coli P-5101; outline: as §1
[12] = tested on: Moraxella bovis; test: In vitro antibacterial activity against glucose nonfermenter Moraxella bovis P-7101; outline: as §1
[13] = tested on: Enterobacter cloacae; test: In vitro antibacterial activity against Enterobacter cloacae 963
[14] = tested on: Klebsiella pneumoniae; test: In vitro antibacterial activity against Klebsiella pneumoniae 13; outline: as §1
[15] = tested on: Pseudomonas aeruginosa; test: In vitro antibacterial activity against Pseudomonas aeruginosa IFO 3445; outline: as §1
[16] = tested on: Serratia marcescens; test: In vitro antibacterial activity against Serratia marcescence S-9; outline: as §1

MIC [1] [µg/mL] | MIC [2] [µg/mL] | MIC [3] [µg/mL] | MIC [5] [µg/mL] | MIC [7] [µg/mL] | MIC [9] [µg/mL] | MIC [10] [µg/mL] | MIC [11] [µg/mL] | MIC [12] [µg/mL] | MIC [13] [µg/mL] | MIC [14] [µg/mL] | MIC [15] [µg/mL] | MIC [16] [µg/mL] | Compound | ED50 [4] [mg/kg] | MIC [6] [µg/mL] | ED50 [8] [mg/kg]
0.2 (≈ 0.529 µM) | 0.1 (≈ 0.264 µM) | 0.0125 (≈ 0.033 µM) | 0.05 (≈ 0.132 µM) | 0.05 (≈ 0.132 µM) | 0.78 (≈ 2.06 µM) | 0.39 (≈ 1.03 µM) | 0.0125 (≈ 0.033 µM) | 0.39 (≈ 1.03 µM) | 0.025 (≈ 0.0661 µM) | 0.05 (≈ 0.132 µM) | 1.56 (≈ 4.12 µM) | – | CN1CCN(c2c(F)c(N)c3c(=O)c(C(=O)O)cn(C4CC4)c3c2F)CC1 | 2.18 | 0.1 (≈ 0.264 µM) | 22.9
12.5 (≈ 31.6 µM) | 3.13 (≈ 7.92 µM) | 0.39 (≈ 0.986 µM) | – | – | – | – | – | – | – | – | – | – | CN1CCN(c2c(F)c(S)c3c(=O)c(C(=O)O)cn(C4CC4)c3c2F)CC1 | – | – | –
0.39 (≈ 0.994 µM) | 0.05 (≈ 0.127 µM) | 0.0063 (≈ 0.0161 µM) | – | – | – | – | – | – | – | – | – | – | CC1CN(c2c(F)c(N)c3c(=O)c(C(=O)O)cn(C4CC4)c3c2F)CCN1C (centres undefined) | – | – | –
1.56 (≈ 3.98 µM) | 0.78 (≈ 1.99 µM) | 0.1 (≈ 0.255 µM) | – | – | – | – | – | – | – | – | – | – | CNc1c(F)c(N2CCN(C)CC2)c(F)c2c1c(=O)c(C(=O)O)cn2C1CC1 | – | – | –
1.56 (≈ 3.95 µM) | 0.39 (≈ 0.986 µM) | 0.05 (≈ 0.126 µM) | – | – | – | – | – | – | – | – | – | – | C[C@@H]1CN(c2c(F)c(F)c3c(=O)c(C(=O)O)cn(C4CC4)c3c2F)C[C@H](C)N1 [ORBIFLOXACIN] | – | – | –
3.13 (≈ 6.68 µM) | 0.78 (≈ 1.66 µM) | 0.78 (≈ 1.66 µM) | – | – | – | – | – | – | – | – | – | – | CN1CCN(c2c(F)c(NCc3ccccc3)c3c(=O)c(C(=O)O)cn(C4CC4)c3c2F)CC1 | – | – | –
> 100 | 100 (≈ 194 µM) | 12.5 (≈ 24.2 µM) | – | – | – | – | – | – | – | – | – | – | COc1ccc(CSc2c(F)c(N3CCN(C)CC3)c(F)c3c2c(=O)c(C(=O)O)cn3C2CC2)cc1 | – | – | –
0.39 (≈ 0.98 µM) | 0.1 (≈ 0.251 µM) | 0.0125 (≈ 0.0314 µM) | 0.1 (≈ 0.251 µM) | 0.1 (≈ 0.251 µM) | 0.78 (≈ 1.96 µM) | 0.78 (≈ 1.96 µM) | 0.0125 (≈ 0.0314 µM) | 1.56 (≈ 3.92 µM) | 0.05 (≈ 0.126 µM) | 0.05 (≈ 0.126 µM) | 0.78 (≈ 1.96 µM) | 0.2 (≈ 0.503 µM) | CC1CN(c2c(F)c(Cl)c3c(=O)c(C(=O)O)cn(C4CC4)c3c2F)CCN1 (centres undefined) | 1.65 | – | –
0.78 (≈ 1.96 µM) | 0.2 (≈ 0.503 µM) | 0.025 (≈ 0.0628 µM) | – | – | – | – | – | – | – | – | – | – | CN1CCN(c2c(F)c(Cl)c3c(=O)c(C(=O)O)cn(C4CC4)c3c2F)CC1 | – | – | –
0.78 (≈ 1.99 µM) | 0.05 (≈ 0.127 µM) | 0.025 (≈ 0.0637 µM) | – | – | – | – | – | – | – | – | – | – | CC1(C)CN(c2c(F)c(N)c3c(=O)c(C(=O)O)cn(C4CC4)c3c2F)CCN1 | – | – | –
0.78 (≈ 2.05 µM) | 0.39 (≈ 1.02 µM) | 0.05 (≈ 0.131 µM) | – | – | – | – | – | – | – | – | – | – | CN1CCN(c2c(F)c(F)c3c(=O)c(C(=O)O)cn(C4CC4)c3c2F)CC1 | – | – | –
0.39 (≈ 0.96 µM) | 0.05 (≈ 0.123 µM) | 0.025 (≈ 0.0615 µM) | 0.05 (≈ 0.123 µM) | 0.025 (≈ 0.0615 µM) | 0.39 (≈ 0.96 µM) | 0.39 (≈ 0.96 µM) | 0.0125 (≈ 0.0308 µM) | 0.78 (≈ 1.92 µM) | 0.05 (≈ 0.123 µM) | 0.1 (≈ 0.246 µM) | 0.78 (≈ 1.92 µM) | 0.2 (≈ 0.492 µM) | C[C@@H]1CN(c2c(F)c(N)c3c(=O)c(C(=O)O)cn(C4CC4)c3c2F)C[C@H](C)N1C | 2.21 | – | 5.64
0.78 (≈ 2.06 µM) | 0.2 (≈ 0.529 µM) | 0.05 (≈ 0.132 µM) | – | – | – | – | – | – | – | – | – | – | CC1CNCCN1c1c(F)c(N)c2c(=O)c(C(=O)O)cn(C3CC3)c2c1F (centres undefined) | – | – | –
0.2 (≈ 0.507 µM) | 0.05 (≈ 0.127 µM) | 0.025 (≈ 0.0634 µM) | – | – | – | – | – | – | – | – | – | – | Nc1c(F)c(N2CCNC(CO)C2)c(F)c2c1c(=O)c(C(=O)O)cn2C1CC1 (centres undefined) | – | – | –
0.78 (≈ 1.99 µM) | 0.025 (≈ 0.0637 µM) | 0.0125 (≈ 0.0319 µM) | – | – | – | – | – | – | – | – | – | – | C[C@@H]1NCCN(c2c(F)c(N)c3c(=O)c(C(=O)O)cn(C4CC4)c3c2F)[C@@H]1C (relative stereo) | – | – | –
0.78 (≈ 1.89 µM) | 0.2 (≈ 0.486 µM) | 0.025 (≈ 0.0607 µM) | – | – | – | – | – | – | – | – | – | – | C[C@@H]1CN(c2c(F)c(Cl)c3c(=O)c(C(=O)O)cn(C4CC4)c3c2F)C[C@H](C)N1 | – | – | –

Compound | MIC [1] [µg/mL] | MIC [2] [µg/mL] | MIC [3] [µg/mL] | MIC [5] [µg/mL] | MIC [7] [µg/mL] | MIC [9] [µg/mL] | MIC [10] [µg/mL] | MIC [11] [µg/mL] | MIC [12] [µg/mL] | MIC [13] [µg/mL] | MIC [14] [µg/mL] | MIC [15] [µg/mL] | MIC [16] [µg/mL] | ED50 [4] [mg/kg] | MIC [6] [µg/mL] | ED50 [8] [mg/kg]
O=C(O)c1cn(C2CC2)c2c(F)c(N3CCNCC3)c(F)c(Cl)c2c1=O | 0.39 (≈ 1.02 µM) | 0.1 (≈ 0.261 µM) | 0.0125 (≈ 0.0326 µM) | – | – | – | – | – | – | – | – | – | – | – | – | –
Nc1c(F)c(N2CCNCC2)c(F)c2c1c(=O)c(C(=O)O)cn2C1CC1 | 0.1 (≈ 0.274 µM) | 0.05 (≈ 0.137 µM) | 0.0063 (≈ 0.0173 µM) | 0.05 (≈ 0.137 µM) | 0.05 (≈ 0.137 µM) | 0.39 (≈ 1.07 µM) | 0.2 (≈ 0.549 µM) | 0.0063 (≈ 0.0173 µM) | 0.39 (≈ 1.07 µM) | 0.0125 (≈ 0.0343 µM) | 0.025 (≈ 0.0686 µM) | 0.39 (≈ 1.07 µM) | – | 1.56 | 0.05 (≈ 0.137 µM) | 170
CC1COc2c(N3CCN(C)CC3)c(F)cc3c(=O)c(C(=O)O)cn1c23 (centres undefined) [OFLOXACIN] | – | 0.78 (≈ 2.16 µM) | – | 0.2 (≈ 0.553 µM) | 0.2 (≈ 0.553 µM) | 1.56 (≈ 4.32 µM) | 0.39 (≈ 1.08 µM) | 0.05 (≈ 0.138 µM) | 1.56 (≈ 4.32 µM) | 0.1 (≈ 0.277 µM) | 0.1 (≈ 0.277 µM) | 1.56 (≈ 4.32 µM) | – | 6.62 | 0.2 (≈ 0.553 µM) | 10.8

— ChEMBL document CHEMBL1124792, “Synthesis and structure-activity relationships of 5-substituted 6,8-difluoroquinolones, including sparfloxacin, a new quinolone antibacterial agent with improved potency” (1990)
